Rows were chosen to be rich in hits. Some 3.5% of all compounds tested hit in one or more screens of this group.
NF-kB neuron act: activators of NF-kB expression in neurons, primary screen, cell-based, HTS | fold change at 12.5 µM | human neuronal cells, NF-kB reporter expression; active compounds read high | actives 1.6% (n = 190,000); in the data active means fold change above about 3.3
Pf gametocyte: late stage P. falciparum gametocyte viability inhibitors, primary screen, ATP luminescence, HTS. actives 0.065% (n = 150,000). inhibition, % at 10.9 µM. P. falciparum stage V gametocytes, 24 h. AID 743093, 2013;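 active means inhibition above the mean plus 3 SD of compounds within the control limits, set per campaign, cut at about 38% in these data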
STAT1 activator: STAT1 signaling activators, primary screen, cell-based, HTS, luciferase reporter; activation (% of control), % at 5.5 µM; NIH 3T3 STAT1-luciferase reporter, IFN-gamma, luminescence; 100% = IFN-gamma alone, no compound; AID 932, 2007; actives 2.6% (n = 200,000);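 active means activation above the screen-wide mean activation plus 3 SD, cut at about 130% in these data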
FLuc act counter: FLuc activators, initial screening, artefact control for FLuc-dependent activation tests, biochemical, ATPlite luminescence. 200,000 tested, under 10 active. AID 1027, 2008. activation factor at 10 µM. ATPlite luciferase biochemical, 10 min; 0 = ATP-free wells, 1 = DMSO control. Luciferin 4-monooxygenase (Photinus pyralis), P08659;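 active means luciferase activation factor, scaled between plate controls, of at least 2 with compound at 10 µM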
Target sequence (P08659 whole entry, looked up): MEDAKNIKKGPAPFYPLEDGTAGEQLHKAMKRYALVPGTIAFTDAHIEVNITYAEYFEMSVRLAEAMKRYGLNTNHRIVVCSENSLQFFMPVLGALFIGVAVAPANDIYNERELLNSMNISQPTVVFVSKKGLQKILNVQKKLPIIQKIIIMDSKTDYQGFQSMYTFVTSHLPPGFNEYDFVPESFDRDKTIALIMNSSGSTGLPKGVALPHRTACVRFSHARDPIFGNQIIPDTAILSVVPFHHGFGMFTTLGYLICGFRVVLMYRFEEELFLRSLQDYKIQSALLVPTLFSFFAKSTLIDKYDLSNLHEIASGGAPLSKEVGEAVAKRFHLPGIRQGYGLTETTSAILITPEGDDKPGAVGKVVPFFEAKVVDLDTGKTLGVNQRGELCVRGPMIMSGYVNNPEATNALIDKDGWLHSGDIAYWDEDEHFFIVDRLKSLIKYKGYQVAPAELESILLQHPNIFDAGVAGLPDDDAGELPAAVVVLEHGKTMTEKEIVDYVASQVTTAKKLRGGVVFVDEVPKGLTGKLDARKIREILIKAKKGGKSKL
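Material: luciferase plus luciferin reagent, cell-free. Medium: PBS buffer for ATP. Also added: ATP substrate, dispensed from a 10.24 µM working solution in PBS. Doses: test compounds dosed from 2 mM stocks in 100% DMSO. Incubation: 10 min post-reagent at room temperature. Technique: light output (luminescence). Read-out basis: luminescence gain marking luciferase activators.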
APP 5'UTR act: activators of APP 5'UTR luciferase reporter, primary screen, SH-SY5Y cells | SH-SY5Y APP 5'UTR luciferase reporter, luminescence; zero percent = DMSO vehicle wells | activation, % at 2 µM | actives 1% (n = 190,000);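 active means activation above a set limit, based on mean plus 3 SD of controls, cut at about 140% in these data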
FLuc inh counter: firefly luciferase enzyme inhibitors, primary screen, artefact control for luciferase-based inhibitor screens, biochemical, luminescence, ATPLite; actives 1.5% (n = 200,000); 10 min; Luciferin 4-monooxygenase (Photinus pyralis), P08659; inhibition, % at 10 µM;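 active means inhibition above about 50% when tested at 10 µM, limit read from the data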
Of the large screens only hits and unclear results are named; the others gave an inactive call.

COc1cc(/C=N/NC(=O)CC2(C)OCCCO2)ccc1OCc1ccccc1	none
CCCn1c(/N=C/c2c[nH]c3ccccc23)nc2ccccc21	none (no result: Pf gametocyte)
COc1ccc2oc(=Nc3cc(F)ccc3F)c(C(N)=O)cc2c1	STAT1 activator 131
Cc1ccc2nc(-c3ccncc3)[nH]c2c1	none (no result: NF-kB neuron act, STAT1 activator, FLuc act counter, APP 5'UTR act, FLuc inh counter)
Cn1c(N=NC(=O)c2ccccc2)c(O)c2ccccc21	STAT1 activator 143, FLuc inh counter 86
CCOC(=O)[C@H]1[C@H]2COc3cc(OC)ccc3[C@@H]2N2C(=O)c3cc(C)ccc3NC(=O)[C@@]12C	none (no result: NF-kB neuron act, STAT1 activator, FLuc act counter, APP 5'UTR act, FLuc inh counter)
COc1ccc(CN2CCC(N3CCC(C(=O)N4CCOCC4)CC3)CC2)c(F)c1	none
COc1ccc(C2CC(=O)N(CCCN(C)CCc3ccc(OC)c(OC)c3)C2)cc1 (centres undefined)	none (no result: Pf gametocyte)
Cc1ccc(NC(=O)Nc2ncccc2C)cc1	STAT1 activator 149 (no result: Pf gametocyte)
Nc1nc(COc2ccc(Cl)cc2)cs1	STAT1 activator 137
Cc1nn(-c2ccccc2)c2nc(-c3ccncc3)cc(C(=O)NCc3ccco3)c12	Pf gametocyte 56
Cc1ccc2nc(NC(=O)c3ccco3)sc2c1	FLuc inh counter 90
CC1CCC2(CC1)NC(=O)c1ccccc1O2 (centres undefined)	none
c1ccc2c(NCCCN3CCOCC3)c3ccccc3nc2c1	STAT1 activator 180
COc1ccc(OC)c(NC(=S)N2CCN(Cc3ccccc3)CC2)c1	none
Cc1ccc(NC(=O)c2cc3ccccc3oc2=O)cc1S(=O)(=O)N(C)C	FLuc inh counter 87 (no result: Pf gametocyte)
COc1ccc(Nc2nc(N)nc(CSC(=S)N3CCCCC3)n2)cc1	STAT1 activator 129
Cc1c(C(=O)OCCOC(C)C)[nH]c2c1C(=O)CC(c1ccco1)C2 (centres undefined)	NF-kB neuron act 3.5 (no result: Pf gametocyte)
Nc1ccc2oc(-c3cccc(Br)c3)nc2c1	STAT1 activator 146 (no result: Pf gametocyte)
C=CCSc1ncccc1C(=O)NCc1ccccc1	none (no result: Pf gametocyte)
Cc1ccc(Nc2ncccc2C(N)=O)cc1[N+](=O)[O-]	STAT1 activator 141
COc1c(O)ccc(/C=C(\C#N)c2nc3ccccc3[nH]2)c1[N+](=O)[O-]	STAT1 activator 134
CCOC(=O)C1(CCCc2ccccc2)CCN(C(=O)CN2CCOC2=O)CC1	none (no result: Pf gametocyte)
CC(C)OC(=O)CN1CCN(C2c3ccccc3-c3ccccc32)CC1	none
COCCNC(=O)Cn1cc(/C=C(\C#N)C(=O)NC2CCCC2)c2ccccc21	none (no result: NF-kB neuron act, STAT1 activator, FLuc act counter, APP 5'UTR act, FLuc inh counter)
FC(F)Sc1ccc(NC(=S)NC2CCCC2)cc1	none
Fc1ccccc1NC(=S)N1CCC(c2ccccc2)C1 (centres undefined)	STAT1 activator 146
O=C(NCc1ccccn1)C1CCC(=O)N1C1CCCC1 (centres undefined)	none (no result: NF-kB neuron act, Pf gametocyte, FLuc act counter, FLuc inh counter)
CCOC(=O)c1sc(-c2cccc(C(F)(F)F)c2)nc1O	none (no result: NF-kB neuron act, STAT1 activator, FLuc act counter, APP 5'UTR act, FLuc inh counter)
O=C(Nc1ccc2c(c1)OCO2)c1cccs1	NF-kB neuron act 3.4 (no result: Pf gametocyte)
C/C(=N/OC(=O)c1ccc(F)cc1)c1ccc(C)cc1	FLuc inh counter 70 (no result: Pf gametocyte)
CCc1nnc(NS(=O)(=O)c2ccc(NC(=O)/C=C/c3ccc(OC)cc3OC)cc2)s1	none
COC(=O)c1sc(NC(=S)NC(=O)c2ccccc2)nc1C	FLuc inh counter 63
Cc1nc(CS(=O)(=O)c2ccc(Cl)cc2)sc1C(=O)O	none (no result: NF-kB neuron act, STAT1 activator, FLuc act counter, APP 5'UTR act, FLuc inh counter)
COc1ccc(C(=NNc2ccccc2C(=O)O)c2ccc(OC)cc2)cc1	Pf gametocyte 53
O=C(/C=C/Nc1cccc([N+](=O)[O-])c1)c1ccco1	none (no result: NF-kB neuron act, Pf gametocyte, FLuc act counter, FLuc inh counter)
Cc1cc(/C=C2\NC(=S)NC2=O)c(C)n1-c1cccnc1	none (no result: NF-kB neuron act, STAT1 activator, FLuc act counter, APP 5'UTR act, FLuc inh counter)
NC(=O)N/N=C/c1cccc(OCc2ccc(F)cc2)c1	none
O=c1c2ccccc2nc(/C=C/c2ccc([N+](=O)[O-])cc2)n1CCCO	none (no result: Pf gametocyte)
Cc1cc(NCCCN2CCOCC2)n2ncc(-c3ccccc3)c2n1	NF-kB neuron act 4.4, STAT1 activator 147, APP 5'UTR act 156
C=CCN(CC(=O)NC1CCS(=O)(=O)C1)S(=O)(=O)c1ccccc1C(F)(F)F (centres undefined)	none
O=C(Nc1ccc(Cl)cc1)N1CCC(c2ccccc2)C1 (centres undefined)	NF-kB neuron act 6.2, STAT1 activator 146, APP 5'UTR act 169, FLuc inh counter 64
CN(C)c1ccc(-n2cc3c(=O)n(C)c(=O)n(C)c3c2)cc1	STAT1 activator 134
C/C(=N/NC(=O)c1ccoc1C)C12CC3CC(CC(C3)C1)C2	APP 5'UTR act 158 (no result: Pf gametocyte)
CN(C)c1ccc(/C=N/NC(=O)c2nonc2N)cc1[N+](=O)[O-]	STAT1 activator 133
Cc1cc2nnc(SCCCCN3C(=O)c4ccccc4C3=O)n2c2ccccc12	none (no result: Pf gametocyte)
Cc1cc(C)nc(NC(=NCCc2c[nH]c3ccccc23)NC(=O)C(C)(C)C)n1	none (no result: NF-kB neuron act, STAT1 activator, FLuc act counter, APP 5'UTR act, FLuc inh counter)
CC(C)n1cc(CN2CCN(CCc3ccccc3)C(CCO)C2)cn1 (centres undefined)	none
Cc1nc(NCc2ccco2)c2c3c(sc2n1)CCC3	STAT1 activator 150
Cc1cc(C)nc(/N=C(\N)Nc2ccc(F)c([N+](=O)[O-])c2)n1	none
Cc1ccc(OCCOC(=O)Cn2nc(C)c([N+](=O)[O-])c2C)cc1	none
O=C(Nc1cnc2ccccc2c1)c1cccc(-n2cnnn2)c1	STAT1 activator 135
CC(C)CCNC(=O)c1cccc(C(=O)NCCC(C)C)c1	none (no result: Pf gametocyte)
CS(=O)(=O)N1N=C(c2ccccc2)CC1c1ccc2c(c1)OCO2 (centres undefined)	STAT1 activator 137 (no result: Pf gametocyte)
c1ccc2c(c1)nnn1c3ccccc3nc21	NF-kB neuron act 5.3, STAT1 activator 146, APP 5'UTR act 147 (no result: Pf gametocyte)
CN1C(=O)S/C(=C/c2cccnc2)C1=O	none
CCOC(=O)c1ccc(NC(=O)c2n[nH]c(=O)c3ccccc23)cc1	none (no result: Pf gametocyte)
CCOC(=O)c1c(NC(=O)c2c(-c3ccccc3)noc2C)sc(C)c1-c1ccccc1	STAT1 activator 136.5
O=C(CCc1nnc(-c2ccccc2)o1)NC1CCCCC1	STAT1 activator 130
CC(C)c1nnc(NC(=O)CCCC(=O)O)s1	none (no result: Pf gametocyte)
Cc1ccc(C(=O)Oc2cccc(-n3cnnn3)c2)cc1	STAT1 activator 135
CC1CC1c1ccc(/C=C(\C#N)C(=O)Nc2ccc(Cl)cc2)o1 (centres undefined)	STAT1 activator 141
Fc1cccc(C2NN=C(c3ccccc3)S2)c1 (centres undefined)	NF-kB neuron act 9, STAT1 activator 163, APP 5'UTR act 182, FLuc inh counter 67 (no result: Pf gametocyte)
Cc1cc(C=C2C(=O)c3ccccc3C2=O)c(C)n1C	NF-kB neuron act 6.27
Cc1cc2ccccc2c(=O)n1CC(=O)N(C)c1ccc(F)cc1	none (no result: Pf gametocyte)
CC(=O)Nc1nc2ccc(NC(=O)c3ccco3)cc2s1	none
Nc1cccc(C(=O)OCC(=O)Nc2cccc3c2C(=O)c2ccccc2C3=O)c1	none
CCc1c(C)nc(Nc2nc(C)c3ccc(OC)cc3n2)[nH]c1=O	none
CN1CCN(C(=O)c2ccccc2NC(=O)c2sc3ccccc3c2Cl)CC1	none (no result: NF-kB neuron act, STAT1 activator, FLuc act counter, APP 5'UTR act, FLuc inh counter)
NC(=S)Cc1nc2n(n1)Cc1ccccc1-2	none (no result: Pf gametocyte)

High-throughput results from PubChem BioAssay.
